Experimental data from different studies.
Protocols differ between the studies behind these lines.
ST14: Suppressor of tumorigenicity 14 protein (ST14, Homo sapiens, UniProt Q9Y5Y6)
Integrin alpha-V/beta-6: Integrin alpha-V/beta-6 (Homo sapiens, UniProt P06756+P18564)
ERG11: Lanosterol 14-alpha demethylase (ERG11, Candida albicans, UniProt P10613)
HTR7: 5-hydroxytryptamine receptor 7 (HTR7, Homo sapiens, UniProt P34969)

For `COCCC(=O)N[C@@H](CCC(N)=O)C(=O)N[C@@H](Cc1ccccc1)C(=O)N[C@@H](CCCNC(=N)N)C(=O)c1nc2ccccc2s1`, the Ki was 0.94 nM (ST14; cell-free assay).
`CC1=CC(=O)[C@@H](O)[C@]2(C)[C@H]3[C@@H](O)[C@H](O)[C@@]4(C)OC[C@@]35[C@@H](C[C@@H]12)OC(=O)[C@H](O)[C@]54O` has a Kd of 6570 nM (Serine/threonine-protein kinase pim-1 (PIM1, Homo sapiens, UniProt P11309); binding, SPR).
`C[C@@H](O)[C@H](NC(=O)C(C)(C)NC(=O)[C@@H](N)CS)C(=O)N[C@@H](CCCNC(=N)N)C(=O)NCC(=O)N[C@@H](CC(=O)O)C(=O)N[C@@H](Cc1cccnc1)C(=O)N1CC(F)(F)C[C@H]1C(N)=O` has a Kd of 54900 nM (Integrin alpha-V/beta-6; binding, BLI).
`O=S(=O)(c1ccc(OCC(O)CN2CCCC2)c(Cl)c1)c1ccc(OCC(O)CN2CCCC2)c(Cl)c1` (centres unmarked) has an IC50 of > 50000 nM (ERG11; enzyme activity, inhibitor, mass spectrometry).
With `Cc1cc(O)c2c(=O)c3c(O)cc(O)c4c5c(O)cc(O)c6c(=O)c7c(O)cc(C)c8c1c2c(c34)c(c78)c65` the Kd was 3680 nM (Calreticulin (CALR, Homo sapiens, UniProt P27797); binding, MST).
With `COc1cc2c(cc1OC)CN(CCc1ccc(NC(=O)c3cccc4c(=O)c5cccc(OC)c5[nH]c34)cc1)CC2` the Ki was 235 nM (HTR7; cell-free assay).
`CCN1CCN(Cc2ccc(Nc3ncc(F)c(-c4cc(F)c5nc6n(c5c4)[C@H](C)CCC6)n3)nc2)CC1` has an IC50 of 21.2 nM (Multidrug and toxin extrusion protein 1 (SLC47A1, Homo sapiens, UniProt Q96FL8); enzyme activity, inhibitor).
`CC(C)(NC(=O)[C@@H](N)CS)C(=O)N[C@@H](CO)C(=O)N[C@@H](CCCNC(=N)N)C(=O)NCC(=O)N[C@@H](CC(=O)O)C(=O)N[C@@H](Cc1c(F)c(F)c(F)c(F)c1F)C(=O)N1CCC(F)(F)C[C@H]1C(N)=O` has a Kd of 70400 nM (Integrin alpha-V/beta-6; binding, BLI).
The Ki of `CCCCC1CNC2CCc3ccc(OC)cc3C12` (racemic) is reported as 586 nM (HTR7; ligand displacement, radioligand).
`CS(=O)(=O)N[C@@H](CCC(N)=O)C(=O)N[C@@H](Cc1ccccc1)C(=O)N[C@@H](CCCNC(=N)N)C(=O)c1nccs1` has a Ki of 17 nM (ST14; cell-free assay).
The IC50 of `OC(COc1ccc(-c2nnco2)cc1)CN1CCN(CC(O)COc2ccc(-c3nnco3)cc2)CC1` (centres unmarked) is reported as > 50000 nM (ERG11; enzyme activity, inhibitor, mass spectrometry).
